{"data": "Published values of several laboratories", "target": "Serine/threonine-protein kinase Sgk3 (SGK3, Homo sapiens, UniProt Q96BR1)", "Sequence (Q96BR1 1-496, as in one of the studies)": "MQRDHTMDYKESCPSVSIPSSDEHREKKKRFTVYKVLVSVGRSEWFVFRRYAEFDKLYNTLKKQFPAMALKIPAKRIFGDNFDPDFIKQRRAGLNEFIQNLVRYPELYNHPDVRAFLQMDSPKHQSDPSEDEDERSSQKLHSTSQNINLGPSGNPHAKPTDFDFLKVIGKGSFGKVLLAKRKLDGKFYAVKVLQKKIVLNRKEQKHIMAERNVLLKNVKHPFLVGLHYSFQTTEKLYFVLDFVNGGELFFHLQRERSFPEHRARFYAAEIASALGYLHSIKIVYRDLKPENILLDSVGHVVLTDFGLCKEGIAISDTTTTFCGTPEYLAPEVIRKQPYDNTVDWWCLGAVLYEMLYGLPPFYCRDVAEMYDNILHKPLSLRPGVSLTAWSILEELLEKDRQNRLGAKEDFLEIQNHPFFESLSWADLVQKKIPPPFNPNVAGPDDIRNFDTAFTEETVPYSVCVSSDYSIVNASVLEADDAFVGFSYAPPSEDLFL", "note": "Each line is one published result; the experiments were not run side by side."}
{"SMILES": "CCN(CC)CCNC(=O)c1c(C)[nH]c(/C=C2\\C(=O)Nc3ccc(F)cc32)c1C", "test": "cell-free assay", "conditions": "0.5 µM", "quantity": "remaining signal", "value": "101%"}
{"SMILES": "COc1cccc2c(NCc3ccccc3)nc(-n3c(N)nc4ccccc43)nc12", "test": "target engagement in cells, inhibitor, chemoproteomics", "conditions": "20 mM", "quantity": "inhibition", "value": "-7.6%"}
{"SMILES": "N#CCCc1ccc2c(c1)-c1[nH]c3ccc([N+](=O)[O-])cc3c1CC(=O)N2", "test": "cell-free assay", "conditions": "0.5 µM", "quantity": "remaining signal", "value": "99.2%"}
{"SMILES": "Cc1cc(NC(=O)c2cccc(S(F)(F)(F)(F)F)c2)cc(-n2ccn3nc(-c4cccnc4)cc23)c1", "test": "cell-free assay, competition with immobilised ligand", "conditions": "1 µM", "quantity": "remaining binding", "value": "72.1%"}
{"SMILES": "Cc1ccc(Nc2nccc(N(C)c3ccc4c(C)n(C)nc4c3)n2)cc1S(N)(=O)=O", "test": "enzyme activity, inhibitor", "conditions": "10 µM", "quantity": "inhibition", "value": "13%"}
{"SMILES": "O=C(Nc1cccnn1)N1CC(C/C=C/c2cncc(Oc3ccc(C(F)(F)F)cn3)n2)C1", "test": "cell-free assay, competition with immobilised ligand", "conditions": "1 µM", "quantity": "remaining binding", "value": "87%"}
{"SMILES": "C[C@@H]1CCN(C(=O)CC#N)C[C@@H]1N(C)c1ncnc2[nH]ccc12", "test": "cell-free assay, inhibitor", "conditions": "0.5 µM", "quantity": "remaining signal", "value": "98.1%"}
{"SMILES": "Cc1c(NC(=O)c2cc(C(N)=O)nc3cc(F)ccc23)c(C(F)(F)F)nn1Cc1ccc(C#N)cc1", "test": "cell-free assay, competition with immobilised ligand", "conditions": "1 µM", "quantity": "remaining binding", "value": "83%"}
{"SMILES": "CN1CC(Oc2cnc(C#N)cc2-c2ccn3nc(NC(=O)C4CC4)cc3c2)C1", "test": "enzyme activity, inhibitor", "conditions": "1 µM", "quantity": "inhibition", "value": "-3%"}
{"SMILES": "O=C1CCc2cc(Nc3cc(OC4CCOCC4)c([N+](=O)[O-])cc3Cl)ccc2N1", "test": "cell-free assay, competition with immobilised ligand", "conditions": "1 µM", "quantity": "remaining binding", "value": "100%"}
{"SMILES": "CCCOc1ccc(OC)c(F)c1C(=O)c1ccc(C(=O)N[C@@H]2CNC[C@H]2NC(=O)c2ccc3[nH]ncc3c2)cc1", "test": "enzyme activity, inhibitor", "conditions": "10 µM", "quantity": "remaining activity", "value": "23%"}
{"SMILES": "Cn1nc(C(=O)NCc2ccc(C(=O)O)cc2)cc1-c1ccc2[nH]ccc2c1", "test": "cell-free assay, competition with immobilised ligand", "conditions": "0.1 µM", "quantity": "remaining binding", "value": "96%"}
{"SMILES": "Cc1sc(C(=O)NC2COC2)cc1-n1cc(NC(=O)Nc2c(F)cccc2Cl)cn1", "test": "enzyme activity, inhibitor", "conditions": "10 µM", "quantity": "remaining activity", "value": "90.1%"}
{"SMILES": "CS(=O)(=O)N1CCCC(NC(=O)[C@H](CCC2CCCCC2)NC(=O)c2ccc(CNC(=O)c3cnc4ccccn34)cc2)C1 (stereo partly drawn)", "test": "cell-free assay, competition with immobilised ligand", "conditions": "0.1 µM", "quantity": "remaining binding", "value": "74%"}
{"SMILES": "O=C(Nc1cnn(-c2csc(C(=O)NC3COC3)c2)c1)Nc1c(F)cccc1Cl", "test": "enzyme activity, inhibitor", "conditions": "5 µM", "quantity": "remaining activity", "value": "95.3%"}
{"SMILES": "Cc1cnc(NC2CCOCC2)nc1-n1cnc(C(=O)NC(CN)c2cc(F)cc(Cl)c2)c1 (stereo not drawn)", "test": "enzyme activity, inhibitor, radiometric", "conditions": "1 µM", "quantity": "remaining activity", "value": "92%"}
{"SMILES": "c1ccc(CNc2nc(N3CCOc4ccccc43)nc3c2CCCC3)cc1", "test": "target engagement in cells, inhibitor, chemoproteomics", "conditions": "20 mM", "quantity": "inhibition", "value": "-9%"}
{"SMILES": "CNc1cccc2cc(C(=O)Nc3ccc(C(=O)O)cc3)c(=O)[nH]c12", "test": "enzyme activity, inhibitor", "conditions": "10 µM", "quantity": "inhibition", "value": "-2.1%"}
{"SMILES": "Cc1cc(NC(=O)c2cccc3cc(-c4cccc5[nH]nc(N)c45)ccc23)ccc1F", "test": "enzyme activity, inhibitor", "conditions": "0.1 µM", "quantity": "activity vs control", "value": "106%"}
{"SMILES": "CC(C)(O)[C@H]1CC[C@H](Nc2ccc3ncc(-c4cccc(C(F)(F)F)c4)n3n2)CC1", "test": "enzyme activity, inhibitor", "conditions": "1 µM", "quantity": "remaining activity", "value": "95.8%"}
{"SMILES": "CNC(=O)c1cc(Oc2ccc(NC(=O)Nc3ccc(Cl)c(C(F)(F)F)c3)cc2)ccn1", "test": "enzyme activity, inhibitor", "conditions": "0.3 µM", "quantity": "inhibition", "value": "14%"}
{"SMILES": "COc1cc2ncnc(Nc3ccc(Oc4ccccc4)c(C)c3C)c2cc1OC", "test": "enzyme activity, inhibitor", "conditions": "1 µM", "quantity": "inhibition", "value": "-5%"}
{"SMILES": "CO[C@H]1CC[C@H](CNc2ccc(S(=O)(=O)NC(=O)c3ccc(N4CCN(CC5=C(c6ccc(Cl)cc6)CC(C)(C)CC5)CC4)cc3Oc3cnc4[nH]ccc4c3)cc2[N+](=O)[O-])CC1", "test": "cell-free assay, competition with immobilised ligand", "conditions": "1 µM", "quantity": "remaining binding", "value": "99%"}
{"SMILES": "CCCS(=O)(=O)Nc1ccc(F)c(C(=O)c2c[nH]c3ncc(-c4ccc(Cl)cc4)cc23)c1F", "test": "enzyme activity, inhibitor", "conditions": "1 µM", "quantity": "inhibition", "value": "< 10%"}
